BindingDB's records for doi:10.1021/jm9600205 (National Institute of Diabetes, 1996)

Molecular target: Adenosine receptor A2a (Rattus norvegicus, UniProt P30543)
Assay: Displacement of [3H]-CGS- 21680 binding to Adenosine A2A receptor in rat striatal membranes
How it was run: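 Adenosine deaminase (3 units/mL) present during preparation, 30 min preincubation at 30 °C and incubation. At least five competitor concentrations over 3 orders of magnitude.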

Adenosine receptor A2a, sequence (P30543 whole entry): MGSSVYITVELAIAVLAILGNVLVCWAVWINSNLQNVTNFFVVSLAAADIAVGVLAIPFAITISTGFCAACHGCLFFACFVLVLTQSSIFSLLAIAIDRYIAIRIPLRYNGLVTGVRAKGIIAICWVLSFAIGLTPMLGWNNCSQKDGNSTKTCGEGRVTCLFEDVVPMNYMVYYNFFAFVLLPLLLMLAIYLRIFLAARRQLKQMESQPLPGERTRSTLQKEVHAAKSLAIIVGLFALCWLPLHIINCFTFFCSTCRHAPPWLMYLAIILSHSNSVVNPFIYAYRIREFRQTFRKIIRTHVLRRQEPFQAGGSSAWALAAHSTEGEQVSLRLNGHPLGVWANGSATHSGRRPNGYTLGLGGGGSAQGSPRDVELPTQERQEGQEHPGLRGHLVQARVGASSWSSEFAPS

Structure (SMILES)	Ki [µM]
CCOC(=O)C1=C(C)N=C(C)C(C(=O)OC)C1C (configuration not stated) [2,4,6-Trimethyl-1,4-dihydro-pyridine-3,5-dicarboxylic acid 3-ethyl ester 5-methyl ester]	46.1
CCOC(=O)C1=C(c2ccccc2)N=C(C)C(C(=O)OCC)C1C (configuration not stated) [2,4-Dimethyl-6-phenyl-1,4-dihydro-pyridine-3,5-dicarboxylic acid diethyl ester]	35.9
